Compound activity as filed in PubChem.
CYP2C19 act – increases human CYP2C19 enzyme activity; 96,000 tested, under 10 active; P33261; activation factor at 5 µM; recombinant CYP2C19, luciferin-H EGE luminescence; active compounds read high; 0 = fully inhibited enzyme, 1 = untreated enzyme; AID 1025;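 active = activation factor of at least 2 at 5 µM in the primary screen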
Target sequence (P33261 whole entry, looked up): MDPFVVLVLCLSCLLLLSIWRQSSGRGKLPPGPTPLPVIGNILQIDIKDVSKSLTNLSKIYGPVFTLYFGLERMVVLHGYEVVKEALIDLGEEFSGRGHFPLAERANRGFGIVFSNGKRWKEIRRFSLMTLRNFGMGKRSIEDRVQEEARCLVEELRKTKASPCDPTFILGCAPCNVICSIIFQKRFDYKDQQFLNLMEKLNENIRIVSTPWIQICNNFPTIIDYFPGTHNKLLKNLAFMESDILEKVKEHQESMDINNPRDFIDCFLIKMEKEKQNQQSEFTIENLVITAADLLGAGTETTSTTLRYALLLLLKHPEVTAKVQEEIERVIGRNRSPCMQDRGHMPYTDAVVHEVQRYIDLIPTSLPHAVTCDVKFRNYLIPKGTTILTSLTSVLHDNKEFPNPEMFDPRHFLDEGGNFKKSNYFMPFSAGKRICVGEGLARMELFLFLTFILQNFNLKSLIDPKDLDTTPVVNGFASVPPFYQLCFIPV
Ecoli tolC – E. coli tolC mutant growth inhibition | hit rate 2.2% among 65,000 | growth inhibition, % at 10 µM (by protocol) | E. coli BW25113 tolC mutant growth, OD615;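 active = growth inhibition at or above a cutoff equal to the mean over every tested compound plus 3 SD, cut at about 60% in these data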;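 also: growth measured after 20 h incubation at 37 °C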
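Signal: optical density read at 615 nm; Assay system: E. coli ΔtolC::kan strain BW25113; Times: 20 h incubation with compound, 37 °C; Dosing: 10 µM final, single dose.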
E coli WT exp – blocks growth of wild type E. coli BW25113; OD600 absorbance; hit rate 0.15% among 98,000; AID 710; growth inhibition, % at 100 µM;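 active = growth inhibition above about 50% at one test dose, limit read from the data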;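 also: growth measured after 20 h incubation at 37 °C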
CYP2C19 inhib – blocks human cytochrome P450 2C19; hit rate 21% among 96,000; inhibition, % at 5 µM; AID 778; CYP2C19 Supersomes, luciferin-H EGE luminescence, 30 min;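 active = CYP2C19 inhibition above a set limit at 5 µM in the primary screen, cut at about 50% in these data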
CYP2C9 inhib – human CYP2C9 inhibition | P11712 | CYP2C9 Supersomes, luciferin-H conversion, luminescence | inhibition, % at 5 µM | hit rate 20% among 96,000;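 active = blocking of liver enzyme CYP2C9 beyond about 50% at 5 µM, limit read from the data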
CYP2C9 act – CYP2C9 (human) activation; P11712; recombinant CYP2C9, luciferin-H conversion, luminescence; active compounds read high; factor 1 = untreated enzyme, 0 = blocked; hit rate 1.4% among 96,000; activation factor at 5 µM;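 active = activation factor of 2 or more for CYP2C9 at a 5 µM dose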
Large screens that a line does not name were inactive. In the library only some 29% were active in any assay of this set; here they are far more common.

CCOc1ncccc1C(=O)N1CCN(Cc2ccc3c(c2)OCO3)CC1	CYP2C19 inhib 82, CYP2C9 inhib 55 (no result: Ecoli tolC)
CC(C)C[C@H](N)c1nnc(S(=O)(=O)Cc2ccc(F)cc2)o1	none
Cc1cc(NC(=O)CSc2nccn2-c2ccc(F)cc2)no1	CYP2C19 inhib 69
Cc1cc(N2CCOCC2)c(F)cc1C(=O)c1ccccc1	CYP2C19 inhib 59 (no result: Ecoli tolC)
CCn1c(SCC(N)=O)nnc1-c1ccc(S(=O)(=O)N2CCN(C)CC2)cc1	none
CN(C)c1ccc(-c2nc3ccccc3n2C)cc1	CYP2C19 inhib 56
COC(=O)c1ccccc1N(C)S(C)(=O)=O	none
O=C(CCNS(=O)(=O)c1ccc(Cl)cc1)NCc1cccnc1	none
COc1ccc(-c2nc(C#N)c(NC(C)C)o2)cc1	CYP2C19 inhib 86
O=C(CNC(=O)/C(=C\c1ccc(F)cc1)NC(=O)c1ccccc1)OCc1ccccc1	CYP2C19 inhib 71 (no result: Ecoli tolC)
Cc1cc(NC(=O)CCn2c(=O)sc3ccccc32)no1	none (no result: CYP2C19 act, E coli WT exp, CYP2C19 inhib, CYP2C9 inhib, CYP2C9 act)
O=C(NCc1ccco1)c1cnn2c1NC(c1ccccc1)CC2C(F)(F)F (stereo not drawn)	CYP2C9 inhib 83
CC(=O)N1CC2(C)CN(C(C)=O)CC(C)(C1)C2O (stereo not drawn)	none
Cn1c(SCC(=O)NCc2cccs2)nnc1-c1ccncc1	none
COc1ccc(C(=O)C2CCN(C(=O)c3ccco3)CC2)cc1	CYP2C19 inhib 51
CCOc1ccc(-c2nc(C#N)c(N3CCCCCC3)o2)cc1	Ecoli tolC 68, CYP2C9 inhib 76
COC(=O)c1ccc(C)c(NS(=O)(=O)c2ccc(C)c([N+](=O)[O-])c2)c1	CYP2C19 inhib 90, CYP2C9 inhib 80 (no result: Ecoli tolC)
CCOc1ccc(-c2cc(CCCC(=O)NCCc3ccc(OC)c(OC)c3OC)no2)cc1	CYP2C9 inhib 66
CCOc1ccccc1OCCn1ncc2ccc(OC)c(OC)c2c1=O	CYP2C19 inhib 58 (no result: Ecoli tolC)
CCCCN(C)S(=O)(=O)c1cc(Br)cc2c1N(C(=O)C1CC1)CC2	CYP2C19 inhib 86.5
c1ccc(CSc2nnc(-c3cccs3)o2)cc1	none
Cc1onc(-c2ccccc2Cl)c1C(=O)N1CCN(C/C=C/c2ccccc2)CC1	none
Cc1cc(Nc2ccccc2)nc(-c2ccccc2O)n1	Ecoli tolC 100
O=C(OCCN1CCN(c2ncc(C(F)(F)F)cc2Cl)CC1)c1ccc(F)cc1	CYP2C9 inhib 69 (no result: Ecoli tolC)
CC(C)(C)C(=O)COC(=O)c1cccc(NC(=O)c2ccco2)c1	none
CN1CCN(c2ccc(NC(=O)COc3ccccc3Cl)cc2)CC1	none
Cc1ccc(-n2cnnn2)c(S(=O)(=O)N2CCOCC2)c1	none
Cn1c(C(=O)NCCc2c[nH]c3ccccc23)cc2sccc21	CYP2C19 inhib 54.1
CCCc1cc(SCC(=O)Nc2c(C)n(C)n(-c3ccccc3)c2=O)n2c(nc3ccccc32)c1C#N	none (no result: Ecoli tolC)
Cc1nc(C2CC(=O)OC23CCCCC3)cs1 (stereo not drawn)	CYP2C19 inhib 78.0 (no result: E coli WT exp)
Cn1cccc1-c1nc2ccc(NC(=O)c3ccc([N+](=O)[O-])cc3)cc2[nH]1	none (no result: Ecoli tolC)
Cc1ccc(OCC(O)CN2C(=O)NC(C)(C)C2=O)cc1C (stereo not drawn)	CYP2C19 inhib 84
CC(=O)SCC(C)C(=O)NCc1ccccc1 (stereo not drawn)	CYP2C19 inhib 64 (no result: Ecoli tolC)
COc1ccc(C(=O)Nc2ccc(N3CCOCC3)cc2)cc1OC	CYP2C19 inhib 58
C=CCOC(=O)C1=C(C)NC(SC)=C(C#N)C1c1ccc(OCC)cc1 (stereo not drawn)	CYP2C19 inhib 86, CYP2C9 inhib 93
S=C(Nc1ccc(N2CCOCC2)cc1)Nc1ccc2nc(-c3ccco3)c(-c3ccco3)nc2c1	none (no result: Ecoli tolC)
O=C(CN(c1ccccc1)S(=O)(=O)c1ccccc1[N+](=O)[O-])NN=C1CCCCCCC1	CYP2C19 inhib 64 (no result: Ecoli tolC)
CCOC(=O)Cn1nc(-c2ccc(Cl)cc2)cc1N	CYP2C19 inhib 74
CC(C)CCOC(=O)C1C(c2ccccc2)C(C(=O)O)C1c1ccccc1 (stereo not drawn)	CYP2C19 inhib 59.3 (no result: Ecoli tolC)
Cc1nnc(NC(=O)CSc2nc(C(C)C)nc3sc(C)c(C)c23)s1	none (no result: Ecoli tolC)
CN(Cc1c(O)ccc2c1oc(=O)c1ccccc12)C1CCCCC1	CYP2C19 inhib 50.2
COc1cccc(C(=O)Oc2c(CN3CCOCC3)cc(Cl)c3cccnc23)c1	CYP2C19 inhib 63, CYP2C9 inhib 91 (no result: Ecoli tolC)
CCCOC(=O)CN1C(=O)c2ccc(C(=O)OCCC)cc2C1=O	none
O=C(O)c1cccc(NS(=O)(=O)c2cccc3nsnc23)c1	none (no result: Ecoli tolC)
CCOc1ccc(-c2nnc(SCC(=O)N(CC)CC)n2N)cc1	CYP2C9 act 2.1
COc1ccccc1-c1nnc(SCC(=O)Nc2ccc(Cl)cc2Cl)o1	none
O=C(NCC1CCCO1)C1CC(=O)N(c2ccc(F)c(Cl)c2)C1 (stereo not drawn)	none
Cc1ccc(Oc2ccccc2)c(NC=O)c1	none
C1=C(CCNC2=NCCCCC2)CCCC1	none
O=c1cc(N2CCc3ccccc3C2)[nH]c(=O)n1Cc1ccc(F)cc1	none (no result: CYP2C19 act, CYP2C19 inhib, CYP2C9 inhib, CYP2C9 act)
CCOC(=O)C1CCCC(NS(=O)(=O)c2ccc(NC(C)=O)cc2)C1 (stereo not drawn)	CYP2C19 inhib 57.7, CYP2C9 inhib 76.7 (no result: Ecoli tolC)
CCOC(=O)c1c(NC(=S)NC(=O)c2ccc(Cn3cc(Cl)cn3)o2)sc2c1CCC(C)C2 (stereo not drawn)	none (no result: Ecoli tolC)
CCOc1ccccc1NC(=O)/C=C/C(N)=O	none (no result: Ecoli tolC)
Nc1nc(SCc2nc3scc(-c4ccccc4)c3c(=O)[nH]2)n[nH]1	CYP2C9 inhib 50 (no result: Ecoli tolC)
COC(=O)c1c(-c2ccncc2)csc1NC(=O)c1ccoc1C	CYP2C19 inhib 94, CYP2C9 inhib 74
O=C(NC(=S)NNC(=O)c1cccs1)c1ccc(Br)o1	none (no result: Ecoli tolC)
CCCCOCCCNC(=O)Cc1cccs1	none
Cc1ccc(Nc2nc(N)nc(CN3CCN(Cc4ccc5c(c4)OCO5)CC3)n2)cc1	CYP2C19 inhib 51.5
C/C(=N\NC(=O)C1CCCN(S(=O)(=O)c2ccccc2)C1)c1cccnc1 (stereo not drawn)	none (no result: Ecoli tolC)
